Assay [1] concerns the target Carbonic anhydrase 12 (Homo sapiens) (UniProt O43570). Nature of the assay: Activation of human transmembrane carbonic anhydrase 12 preincubated for 15 mins by CO2 hydration stopped-flow assay.
The target of assay [2] is Carbonic anhydrase 9 (Homo sapiens) (UniProt Q16790). Nature of the assay: Activation of human transmembrane carbonic anhydrase 9 preincubated for 15 mins by CO2 hydration stopped-flow assay.
Assay [3] addresses Carbonic anhydrase 7 (Homo sapiens) (UniProt P43166). In words: Activation of human cytosolic carbonic anhydrase 7 preincubated for 15 mins by CO2 hydration stopped-flow assay.
Assay [4] addresses Carbonic anhydrase 1 (Homo sapiens) (UniProt P00915). In words: Activation of human cytosolic carbonic anhydrase 1 preincubated for 15 mins by CO2 hydration stopped-flow assay.
The target in assay [5] is Carbonic anhydrase 2 (Homo sapiens) (UniProt P00918). In words: Activation of human cytosolic carbonic anhydrase 2 preincubated for 15 mins by CO2 hydration stopped-flow assay.
Assay [6] deals with Carbonic anhydrase 14 (Homo sapiens) (UniProt Q9ULX7). In words: Activation of human transmembrane carbonic anhydrase 14 preincubated for 15 mins by CO2 hydration stopped-flow assay.
Sequence of Carbonic anhydrase 14 (Homo sapiens) (Q9ULX7 whole entry): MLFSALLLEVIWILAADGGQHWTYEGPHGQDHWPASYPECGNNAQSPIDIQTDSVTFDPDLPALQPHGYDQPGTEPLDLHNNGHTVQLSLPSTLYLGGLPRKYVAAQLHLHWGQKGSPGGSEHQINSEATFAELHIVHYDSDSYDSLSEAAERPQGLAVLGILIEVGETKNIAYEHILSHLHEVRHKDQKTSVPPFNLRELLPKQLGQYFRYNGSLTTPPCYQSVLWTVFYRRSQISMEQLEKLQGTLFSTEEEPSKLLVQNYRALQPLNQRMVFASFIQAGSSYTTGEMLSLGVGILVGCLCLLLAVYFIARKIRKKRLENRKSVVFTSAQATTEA
The target of assay [7] is Carbonic anhydrase 9 (Homo sapiens) (UniProt Q16790). In words: Binding affinity to human transmembrane carbonic anhydrase 9.
In assay [8] the target is Carbonic anhydrase 12 (Homo sapiens) (UniProt O43570). Nature of the assay: Binding affinity to human transmembrane carbonic anhydrase 12.
Sequence of Carbonic anhydrase 12 (Homo sapiens) (O43570 whole entry): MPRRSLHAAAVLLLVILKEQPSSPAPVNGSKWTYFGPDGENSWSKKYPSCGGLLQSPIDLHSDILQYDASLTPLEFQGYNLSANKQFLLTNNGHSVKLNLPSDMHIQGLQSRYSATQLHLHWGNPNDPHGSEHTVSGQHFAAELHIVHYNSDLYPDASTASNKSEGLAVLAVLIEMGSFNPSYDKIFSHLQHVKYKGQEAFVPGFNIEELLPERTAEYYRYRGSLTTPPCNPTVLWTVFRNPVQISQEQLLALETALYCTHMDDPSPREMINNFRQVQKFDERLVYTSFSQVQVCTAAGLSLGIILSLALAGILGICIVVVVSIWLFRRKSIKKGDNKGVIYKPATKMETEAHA
For assay [9], the target named is Carbonic anhydrase 14 (Homo sapiens) (UniProt Q9ULX7). Nature of the assay: Binding affinity to human transmembrane carbonic anhydrase 14.
For assay [10], the target named is Carbonic anhydrase 1 (Homo sapiens) (UniProt P00915). In words: Binding affinity to human cytosolic carbonic anhydrase 1.
Sequence of Carbonic anhydrase 1 (Homo sapiens) (P00915 2-261 limits assumed): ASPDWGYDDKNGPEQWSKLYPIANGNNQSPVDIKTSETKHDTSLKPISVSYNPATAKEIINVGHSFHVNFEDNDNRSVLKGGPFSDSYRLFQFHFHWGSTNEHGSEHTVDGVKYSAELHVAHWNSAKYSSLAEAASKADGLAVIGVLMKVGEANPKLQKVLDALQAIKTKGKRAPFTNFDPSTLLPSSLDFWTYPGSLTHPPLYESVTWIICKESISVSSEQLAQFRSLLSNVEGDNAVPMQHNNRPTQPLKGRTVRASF
Assay [11] concerns the target Carbonic anhydrase 2 (Homo sapiens) (UniProt P00918). Nature of the assay: Binding affinity to human cytosolic carbonic anhydrase 2.
Assay [12] has as its target Carbonic anhydrase 7 (Homo sapiens) (UniProt P43166). Nature of the assay: Binding affinity to human cytosolic carbonic anhydrase 7.
The target in assay [13] is Carbonic anhydrase 2 (Homo sapiens) (UniProt P00918). Nature of the assay: Activation of human carbonic anhydrase 2 activity at 20 uM after 15 mins by CO2 hydration stopped-flow assay relative to control. In a few lines: (§1)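 hCA II (10 nM) held with test compound at 20 µM (stated as 20 lM in the footnote) for 15 min to 144 h before assay. Activity then read by stopped-flow CO2 hydrase assay. Values are % of initial enzyme activity with no test compound, which is set to 100%.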

Assay [14] shares this target. Nature of the assay: Activation of human carbonic anhydrase 2 activity at 20 uM after 1 hr by CO2 hydration stopped-flow assay relative to control. Put shortly:
as §1

The target is the same in assay [15]. In words: Activation of human carbonic anhydrase 2 activity at 20 uM after 12 hrs by CO2 hydration stopped-flow assay relative to control. In a few lines:
as §1

For assay [16] the target is unchanged. In words: Activation of human carbonic anhydrase 2 activity at 20 uM after 24 hrs by CO2 hydration stopped-flow assay relative to control. Put shortly:
as §1

Assay [17] has the same target. Nature of the assay: Activation of human carbonic anhydrase 2 activity at 20 uM after 36 hrs by CO2 hydration stopped-flow assay relative to control. In a few lines: as §1
Assay [18] has the same target. Nature of the assay: Inhibition of human carbonic anhydrase 2 activity at 20 uM after 48 hrs by CO2 hydration stopped-flow assay relative to control. Put shortly:
as §1

Assay [19] has the same target. Nature of the assay: Inhibition of human carbonic anhydrase 2 activity at 20 uM after 72 hrs by CO2 hydration stopped-flow assay relative to control. Put shortly:
as §1

Assay [20] shares this target. Nature of the assay: Inhibition of human carbonic anhydrase 2 activity at 20 uM after 96 hrs by CO2 hydration stopped-flow assay relative to control. In a few lines: as §1
Assay [21] has the same target. Nature of the assay: Inhibition of human carbonic anhydrase 2 activity at 20 uM after 144 hrs by CO2 hydration stopped-flow assay relative to control. Put shortly: as §1

The inhibition is the relative decrease from the control value, in per cent.

Sequence of Carbonic anhydrase 7 (Homo sapiens) (P43166 whole entry): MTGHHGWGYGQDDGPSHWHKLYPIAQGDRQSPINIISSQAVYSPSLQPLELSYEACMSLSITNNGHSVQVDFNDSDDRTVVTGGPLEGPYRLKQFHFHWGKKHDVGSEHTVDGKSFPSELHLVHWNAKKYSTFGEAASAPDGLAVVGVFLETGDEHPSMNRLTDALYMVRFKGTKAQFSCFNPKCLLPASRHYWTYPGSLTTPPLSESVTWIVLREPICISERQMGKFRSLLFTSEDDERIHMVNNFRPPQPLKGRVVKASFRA

With `Cc1cc(C)[n+](CCc2c[nH]cn2)c(C)c1`, the Ka came out at 0.96 µM in [1]; 0.76 µM in [2]; 7.71 µM in assay [3]; 3.15 µM in assay [4]; 18 µM in assay [5]; 0.08 µM in assay [6]. Moreover, the Activity in assay [7] was 0.08 µM; in [8], 0.08 µM; in assay [9] it was 0.08 µM; in assay [10] it was 3.15 µM; in assay [11], 3.15 µM; in assay [12], 3.15 µM. In addition, the Activity in [13] turned out to be 156%; in assay [14], 153%; in assay [15] it was 154%; in [16] it was 149%; in [17], 147%. The inhibition in assay [18] stood at 65%; in [19], 14%; in assay [20] it was 5%; in assay [21], 3%.

For the origin of these results see ChEMBL document CHEMBL1770084, “An inhibitor-like binding mode of a carbonic anhydrase activator within the active site of isoform II” (Bioorg Med Chem Lett, 2011).
